Calls of active or inactive are those of the source. No cut-off for these calls is given here.
Experiments:
[1] = biological target: T1, DNA topoisomerase 2-alpha (Homo sapiens, UniProt P11388); experiment: Inhibition of human topoisomerase 2 alpha-mediated decatenation of kDNA at 100 uM by agarose gel electrophoresis
In short: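 150 ng kDNA with 2–4 units purified human topo II and 100 μM compound in DMSO, buffer 0.5 M Tris-HCl pH 8, NaCl, MgCl2, DTT, BSA with ATP (stock buffer concentrations), 20 μL, 37 °C 30 min. Stopped with SDS, proteinase K 37 °C 15 min; 1% agarose in TAE with 0.5 μg/mL EtBr; bands quantified by densitometry; etoposide 100 μM as reference.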

[2] = biological target: T1, DNA topoisomerase 2-alpha; experiment: Inhibition of human topoisomerase 2 alpha-mediated relaxation of pRYG plasmid DNA at 100 uM by agarose gel electrophoresis
In short: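 250 ng supercoiled pRYG plasmid, 2–4 units hTopoIIα, 100 μM compound, ATP-containing Tris pH 8 buffer, 20 μL, 37 °C 30 min; SDS/proteinase K stop; 1% agarose in TAE without EtBr, post-stained 0.5 μg/mL EtBr; products quantified densitometrically.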

[3] = biological target: T1, DNA topoisomerase 2-alpha; experiment: Inhibition of etoposide poisoning activity against human recombinant DNA topoisomerase 2alpha assessed as enhancement of in relaxation of supercoiled plasmid pBR322 DNA at 200 uM after 30 mins by agarose gel electrophoresis
[4] = biological target: T1, DNA topoisomerase 2-alpha; experiment: Inhibition of etoposide poisoning activity against human recombinant DNA topoisomerase 2alpha assessed as enhancement of in relaxation of supercoiled plasmid pBR322 DNA at 100 uM after 30 mins by agarose gel electrophoresis
HEK293 [5] = experiment: Cytotoxicity against human HEK293 cells assessed as cell survival after 48 hrs by MTT assay; type: functional; conditions: HEK293, 48 h, read-out: LC50 (the source's name)
In short: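 HEK 293 cells were cultured in DMEM with 10% FBS and antibiotics at 37 °C in 5% CO₂. At 60–70% confluence they were treated for 48 h with various concentrations, diluted in DMEM from 100 mM DMSO stocks. Survival was read by MTT. LC₅₀ is the concentration killing 50% of cells. Data are mean ± SD of three independent experiments.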

[6] = biological target: T1, DNA topoisomerase 2-alpha; experiment: Inhibition of human topoisomerase 2 alpha-mediated unwinding of supercoiled DNA assessed as DNA intercalation at 100 uM by agarose gel electrophoresis
In short: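 250 ng negatively supercoiled E. coli plasmid incubated 20 min at 37 °C with 1 μg/mL ethidium bromide (intercalator control), 100 μM etoposide or test compound; run on 1% agarose in TAE without EtBr, then post-stained with 0.5 μg/mL EtBr; mobility retardation scored.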

[7] = biological target: T1, DNA topoisomerase 2-alpha; conditions: HEK293, 100 uM
[8] = biological target: T1, DNA topoisomerase 2-alpha; conditions: HEK293, 100 uM; remark: listed apart in the source
[9] = Cytotoxicity activity against african green monkey Vero assessed as cell survival at 100 uM after 48 hrs by MTT assay; type: cell-based; conditions: chlorocebus sabaeus, Vero cells; read-out: Activity
In short: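 MTT survival of HEK 293 and Vero cells after 48 h with compound at graded concentrations. DMEM, 10% FBS, 37 °C, 5% CO2; dilutions in DMEM from 100 mM DMSO stock, added at 60–70% confluence. Mean ± SD of three independent experiments.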

[10] = Anticlonogenic activity against african green monkey Vero after 48 hrs by crystal violet staining; type: ADME, cell-based; conditions: chlorocebus sabaeus, Vero cells; read-out: LC50
In short: (§1)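 HEK 293 and Vero cells were grown in DMEM with 10% FBS and 1% penicillin/streptomycin at 37 °C in 5% CO₂. At 60–70% confluence they were exposed for 48 h to a range of concentrations, diluted in DMEM from 100 mM DMSO stocks. Colony survival is expressed as %. Values are mean ± SD of three independent experiments; LC₅₀ is the concentration killing half the cells.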

HEK293 [11] = experiment: Anticlonogenic activity against human HEK293 cells after 48 hrs by crystal violet staining; type: functional; conditions: HEK293, 48 h, read-out: LC50 (the source's name); in short: as §1
Vero = experiment: Anticlonogenic activity against african green monkey Vero cells assessed as inhibition of colony formation of cells at 20 to 100 uM after 48 hrs by crystal violet staining; type: cell-based; conditions: chlorocebus sabaeus
In short: (§2)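 Clonogenic survival in HEK 293 and Vero cells, 48 h exposure at graded concentrations; % survival plotted; mean ± SD of three independent experiments. Cells grown in DMEM with 10% FBS and 1% antibiotic at 37 °C, 5% CO2; compound diluted from 100 mM DMSO stock into DMEM, added at 60–70% confluence.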

HEK293 [12] = experiment: Anticlonogenic activity against human HEK293 cells assessed as inhibition of colony formation of cells at 20 to 100 uM after 48 hrs by crystal violet staining; type: functional, cell-based; in short: as §2
HEK293 [13] = experiment: Cytotoxicity against human HEK293 cells assessed as cell survival at 30 uM after 48 hrs by MTT assay; type: functional; conditions: HEK293, 48 h, read-out: Activity

T1 sequence (P11388 whole entry): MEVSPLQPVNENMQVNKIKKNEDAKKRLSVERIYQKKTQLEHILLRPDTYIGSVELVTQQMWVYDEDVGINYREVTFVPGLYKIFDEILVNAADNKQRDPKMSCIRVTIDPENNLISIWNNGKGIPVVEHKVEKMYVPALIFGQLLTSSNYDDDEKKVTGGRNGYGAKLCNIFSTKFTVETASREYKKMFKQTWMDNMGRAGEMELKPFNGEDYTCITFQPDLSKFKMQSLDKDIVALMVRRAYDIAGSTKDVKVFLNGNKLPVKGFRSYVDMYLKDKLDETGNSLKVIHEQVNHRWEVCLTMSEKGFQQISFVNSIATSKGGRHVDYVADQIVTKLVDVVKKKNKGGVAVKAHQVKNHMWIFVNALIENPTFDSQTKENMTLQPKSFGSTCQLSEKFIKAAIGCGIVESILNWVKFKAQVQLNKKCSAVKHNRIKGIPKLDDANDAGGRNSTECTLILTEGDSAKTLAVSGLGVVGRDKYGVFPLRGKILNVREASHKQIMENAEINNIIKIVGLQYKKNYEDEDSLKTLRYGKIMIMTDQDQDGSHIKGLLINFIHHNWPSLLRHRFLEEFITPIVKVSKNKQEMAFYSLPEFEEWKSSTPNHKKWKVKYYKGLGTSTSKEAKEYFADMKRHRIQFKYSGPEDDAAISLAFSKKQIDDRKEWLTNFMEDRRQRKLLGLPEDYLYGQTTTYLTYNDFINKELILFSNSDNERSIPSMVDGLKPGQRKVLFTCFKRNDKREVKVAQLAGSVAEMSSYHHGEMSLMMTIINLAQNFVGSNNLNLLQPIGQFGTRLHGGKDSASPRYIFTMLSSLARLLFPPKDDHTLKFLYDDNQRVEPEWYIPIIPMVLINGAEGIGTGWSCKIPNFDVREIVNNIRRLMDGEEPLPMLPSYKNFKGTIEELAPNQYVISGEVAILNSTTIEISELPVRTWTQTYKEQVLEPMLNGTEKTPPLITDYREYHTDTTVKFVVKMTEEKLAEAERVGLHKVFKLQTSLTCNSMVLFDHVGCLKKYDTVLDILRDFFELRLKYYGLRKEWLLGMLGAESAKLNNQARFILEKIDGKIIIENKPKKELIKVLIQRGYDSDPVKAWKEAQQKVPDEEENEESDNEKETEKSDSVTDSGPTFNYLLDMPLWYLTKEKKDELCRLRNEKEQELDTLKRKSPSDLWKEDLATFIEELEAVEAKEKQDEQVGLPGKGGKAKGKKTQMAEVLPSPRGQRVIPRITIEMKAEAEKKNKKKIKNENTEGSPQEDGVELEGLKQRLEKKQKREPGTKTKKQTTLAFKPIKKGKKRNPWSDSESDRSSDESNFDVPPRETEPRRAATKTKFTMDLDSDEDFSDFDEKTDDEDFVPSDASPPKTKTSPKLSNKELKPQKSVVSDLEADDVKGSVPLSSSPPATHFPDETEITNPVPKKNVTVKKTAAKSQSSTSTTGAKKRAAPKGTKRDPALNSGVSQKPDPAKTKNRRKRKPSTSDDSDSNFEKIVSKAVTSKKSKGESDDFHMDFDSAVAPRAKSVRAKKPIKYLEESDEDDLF

CC(C)(C)Nc1c(-c2ccc(Cl)cc2)nc2ccc(Cl)cn12
inhibition [1]: Active | inhibition [2]: Active

COc1cc([C@@H]2c3cc4c(cc3[C@@H](O[C@@H]3O[C@@H]5CO[C@@H](C)O[C@H]5[C@H](O)[C@H]3O)[C@H]3COC(=O)[C@H]23)OCO4)cc(OC)c1O [ETOPOSIDE]
inhibition [3]: inactive | inhibition [4]: Active | CC50 (HEK293 [5]): 90 µM | inhibition [6]: inactive | inhibition [7]: inactive | inhibition [8]: Active

Cc1ccn2c(NC(C)(C)C)c(-c3ccc(Cl)cc3)nc2c1
inhibition [1]: inactive

CC(C)(C)Nc1c(-c2ccc[nH]2)nc2ccccn12
inhibition [1]: inactive

CC(C)(C)Nc1c(-c2ccc(F)cc2)nc2ccc(Cl)cn12
inhibition [1]: Active

CC(C)(C)Nc1c(-c2ccccc2)nc2cnccn12
inhibition [1]: inactive

CC(C)(C)Nc1c(-c2ccc(Cl)cc2)nc2ncccn12
inhibition [1]: Active

CCOC(=O)c1cnn2c(N)c(-c3ccc(Cl)cc3)[nH]c12
inhibition [3]: inactive | inhibition [4]: inactive | inhibition [1]: Active | inhibition [2]: Active | viability at 48 h, 100 µM [9]: < 50% | CC50 (HEK293 [5]): 25 µM | CC50 at 48 h [10]: 62 µM | CC50 (HEK293 [11]): 25 µM | inhibition (INH) (Vero): Dose-dependent effect | inhibition (HEK293 [12]): Dose-dependent effect | inhibition [6]: inactive

COc1cccc(-c2nc3cnccn3c2NC(C)(C)C)c1
inhibition [1]: inactive

CC(C)(C)Nc1c(-c2ccc(C(=O)O)cc2)nc2cnccn12
inhibition [1]: inactive

CC(C)(C)Nc1c(-c2ccc(Cl)cc2)nc2cnccn12
inhibition [3]: inactive | inhibition [4]: inactive | inhibition [1]: Active | inhibition [2]: Active | viability at 48 h, 100 µM [9]: < 50% | CC50 (HEK293 [5]): 10 µM | CC50 at 48 h [10]: 25 µM | CC50 (HEK293 [11]): 20 µM | inhibition (INH) (Vero): Dose-dependent effect | inhibition (HEK293 [12]): Dose-dependent effect | inhibition [6]: inactive

Clc1ccc(-c2nc3cnccn3c2NC2CCCCC2)cc1
inhibition [1]: inactive

CCOC(=O)c1cnn2c(NC3CCCCC3)c(-c3ccc(Cl)cc3)[nH]c12
inhibition [1]: Active

CC(C)(C)Nc1cnc2cnccn12
inhibition [1]: inactive

CC(C)(C)Nc1c(-c2ccc(Cl)cc2)nc2ccccn12
inhibition [1]: inactive

CC(C)(C)Nc1c(-c2ccccc2Cl)nc2cnccn12
inhibition [1]: Active

COc1ccc(-c2nc3cnccn3c2N)cc1
inhibition [1]: Active | inhibition [2]: Active

CN(C)c1ccc(-c2nc3ccccn3c2NC(C)(C)C)cc1
inhibition [1]: Active

Nc1c(-c2ccc(Cl)cc2)nc2ccccn12
inhibition [1]: Active | inhibition [2]: Active

CCOC(=O)c1cnn2c(NC(C)(C)C)c(-c3ccc(Cl)cc3)[nH]c12
inhibition [3]: inactive | inhibition [4]: inactive | inhibition [1]: Active | inhibition [2]: Active | viability at 48 h, 100 µM [9]: < 50% | CC50 (HEK293 [5]): 15 µM | CC50 at 48 h [10]: 22 µM | CC50 (HEK293 [11]): 15 µM | inhibition (INH) (Vero): Dose-dependent effect | inhibition (HEK293 [12]): Dose-dependent effect | inhibition [6]: inactive

Nc1c(-c2ccc(Cl)cc2)nc2cnccn12
inhibition [3]: inactive | inhibition [4]: inactive | inhibition [1]: Active | inhibition [2]: Active | viability at 48 h, 100 µM [9]: < 50% | CC50 (HEK293 [5]): 17 µM | CC50 at 48 h [10]: 28 µM | CC50 (HEK293 [11]): 16 µM | inhibition (INH) (Vero): Dose-dependent effect | inhibition (HEK293 [12]): Dose-dependent effect | inhibition [6]: inactive

CC(C)(C)Nc1nc2ncccn2c1-c1ccc(C#N)cc1
inhibition [1]: inactive

Nc1c(-c2ccccn2)nc2ccc(Cl)cn12
inhibition [1]: inactive

CC(C)(C)Nc1c(-c2cccc3ccccc23)nc2ccccn12
inhibition [1]: Active

CCCc1nc2ccccn2c1NC(C)(C)C
inhibition [1]: inactive

CC(C)(C)Nc1cnc2ccccn12
inhibition [1]: inactive

CC(C)(C)Nc1c(-c2ccc(Cl)cc2)nc2[nH]c3ccccc3n12
inhibition [1]: Active

CC(C)(C)Nc1c(-c2ccccn2)nc2ccccn12
inhibition [1]: Active | inhibition [2]: Active

O=c1[nH]cc(F)c(=O)[nH]1 [FLUOROURACIL]
viability at 30 µM (HEK293 [13]): 50%

N#Cc1ccc(-c2nc3ccc(Br)cn3c2N)cc1
inhibition [1]: Active

Reference: ChEMBL document CHEMBL1914308, “N-fused imidazoles as novel anticancer agents that inhibit catalytic activity of topoisomerase IIα and induce apoptosis in G1/S phase” (J Med Chem, 2011)
